Test results published in ChEMBL document CHEMBL1142506, “(3S)-N-(L-Aminoacyl)-1,2,3,4-tetrahydroisoquinolines, a class of novel antithrombotic agents: synthesis, bioassay, 3D QSAR, and ADME analysis” (Bioorg Med Chem, 2008).
Square brackets hold non-standard residues; d marks the D form. Peptide text beside a SMILES is read from it. Tic = O=C(O)[C@@H]1Cc2ccccc2CN1

Key:
Platelet [1] = test: Inhibition of arachidonic acid-induced platelet aggregation in pig blood; type: functional, cell-based; conditions: Sus scrofa
Outline: (§1)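 Pig blood was spun at 1000g for 10 min to give PRP and at 1500g for 10 min to give PPP. PRP was adjusted to 2 × 10^8 platelets/ml with autologous PPP. The sample was preincubated with test agent or NS. Agonist final concentrations, each in NS: ADP 10 µM, AA 350 µM, PAF 0.1 µM, thrombin 0.1 U/ml. Optical aggregometry ran 5 min at 37 °C. Peak height gave maximal aggregation; % inhibition versus NS gave IC50.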

Platelet [2] = test: Inhibition of thrombin-induced platelet aggregation in pig blood; type: functional, cell-based; conditions: Sus scrofa; outline: as §1
Platelet [3] = test: Inhibition of platelet-activating factor-induced platelet aggregation in pig blood; type: functional, cell-based; conditions: Sus scrofa; outline: as §1
Platelet [4] = test: Inhibition of adenosine diphosphate-induced platelet aggregation in pig blood; type: functional, cell-based; conditions: Sus scrofa; outline: as §1
Rattus norvegicus [5] = test: Antithrombotic activity in Wistar rat assessed as wet thrombus weight at 5 umol/kg; type: functional
Outline: (§2)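 Male Wistar rats (250–300 g) got the test agent orally, dissolved in NS and kept on ice; NS served as vehicle. After 45 min, rats were anesthetized with pentobarbital sodium (80.0 mg/kg ip). An extracorporeal carotid artery–jugular vein polyethylene cannula holding a weighed 6 cm thread was placed, and the wet thrombus weight on the thread was recorded.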

Rattus norvegicus [6] = test: Antithrombotic activity in Wistar rat assessed as wet thrombus weight at 15 umol/kg; type: functional; outline: as §2
Rattus norvegicus [7] = test: Antithrombotic activity in Wistar rat assessed as wet thrombus weight at 500 nmol/kg; type: functional
Outline: (§3)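 Dose series (5 µmol/kg, 500 nmol/kg, 50 nmol/kg, 5 nmol/kg) given by intravenous injection to male Wistar rats (250–300 g) in an arteriovenous cannula model containing a weighed 6 cm thread. Anesthesia was pentobarbital sodium (80.0 mg/kg ip) with NS vehicle. Wet thrombus weight is given as mean ± SD, n = 12.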

Rattus norvegicus [8] = test: Antithrombotic activity in Wistar rat assessed as wet thrombus weight at 50 nmol/kg; type: functional; outline: as §3
Rattus norvegicus [9] = test: Antithrombotic activity in Wistar rat assessed as wet thrombus weight at 5 nmol/kg; type: functional; outline: as §3
Rattus norvegicus [10] = test: Antithrombotic activity in Wistar rat assessed as wet thrombus weight at 22 x 5 umol/kg; type: functional; outline: as §2
Rattus norvegicus [11] = test: Antithrombotic activity in Wistar rat assessed as wet thrombus weight at 110 x 5 umol/kg; type: functional; outline: as §2

SMILES | IC50 (Platelet [1]) | IC50 (Platelet [2]) | IC50 (Platelet [3]) | IC50 (Platelet [4]) | Activity (Rattus norvegicus [5]) | Activity (Rattus norvegicus [6]) | Activity (Rattus norvegicus [7]) | Activity (Rattus norvegicus [8]) | Activity (Rattus norvegicus [9]) | Activity (Rattus norvegicus [10]) | Activity (Rattus norvegicus [11])
O=C(O)[C@@H]1Cc2ccccc2CN1 | 452 nM | 882 nM | 960 nM | 552 nM | 26.88 mg | 21.52 mg |  |  |  |  | 
C[C@H](N)C(=O)N1Cc2ccccc2C[C@H]1C(=O)O (H-Ala-[Tic]-OH) | 440 nM | 741 nM | 945 nM | 651 nM | 20.3 mg |  |  |  |  |  | 
N=C(N)NCCC[C@H](N)C(=O)N1Cc2ccccc2C[C@H]1C(=O)O (H-Arg-[Tic]-OH) | 217 nM | 565 nM | 517 nM | 210 nM | 20.06 mg |  |  |  |  |  | 
N[C@@H](CC(=O)O)C(=O)N1Cc2ccccc2C[C@H]1C(=O)O (H-Asp-[Tic]-OH) | 369 nM | 902 nM | 383 nM | 345 nM | 20.3 mg |  |  |  |  |  | 
N[C@@H](CCC(=O)O)C(=O)N1Cc2ccccc2C[C@H]1C(=O)O (H-Glu-[Tic]-OH) | 298 nM | 589 nM | 544 nM | 494 nM | 20.87 mg |  |  |  |  |  | 
NCC(=O)N1Cc2ccccc2C[C@H]1C(=O)O (H-Gly-[Tic]-OH) | 423 nM | 761 nM | 875 nM | 365 nM | 21.17 mg |  |  |  |  |  | 
N[C@@H](Cc1c[nH]cn1)C(=O)N1Cc2ccccc2C[C@H]1C(=O)O (H-His-[Tic]-OH) | 521 nM | 684 nM | 670 nM | 324 nM | 21.78 mg |  |  |  |  |  | 
CC[C@H](C)[C@H](N)C(=O)N1Cc2ccccc2C[C@H]1C(=O)O (H-Ile-[Tic]-OH) | 465 nM | 674 nM | 831 nM | 315 nM | 21.14 mg |  |  |  |  |  | 
CC(C)C[C@H](N)C(=O)N1Cc2ccccc2C[C@H]1C(=O)O (H-Leu-[Tic]-OH) | 238 nM | 730 nM | 892 nM | 336 nM | 19.12 mg |  |  |  |  |  | 
N[C@@H](CO)C(=O)N1Cc2ccccc2C[C@H]1C(=O)O (H-Ser-[Tic]-OH) | 215 nM | 498 nM | 267 nM | 103 nM | 18 mg |  | 18.31 mg | 22.54 mg | 28.58 mg |  | 
C[C@@H](O)[C@H](N)C(=O)N1Cc2ccccc2C[C@H]1C(=O)O (H-Thr-[Tic]-OH) | 535 nM | 879 nM | 404 nM | 240 nM | 20.73 mg |  |  |  |  |  | 
N[C@@H](Cc1ccc(O)cc1)C(=O)N1Cc2ccccc2C[C@H]1C(=O)O (H-Tyr-[Tic]-OH) | 526 nM | 738 nM | 668 nM | 327 nM | 20.92 mg |  |  |  |  |  | 
CC(C)[C@H](N)C(=O)N1Cc2ccccc2C[C@H]1C(=O)O (H-Val-[Tic]-OH) | 666 nM | 653 nM | 632 nM | 389 nM | 20.12 mg |  |  |  |  |  | 
CC(=O)Oc1ccccc1C(=O)O [ASPIRIN] |  |  |  |  |  |  |  |  |  | 27.6 mg | 13.22 mg

Further compounds by falling IC50 (Platelet [1]), results first:

IC50 (Platelet [1]) | IC50 (Platelet [2]) | IC50 (Platelet [3]) | IC50 (Platelet [4]) | SMILES | Activity (Rattus norvegicus [5]) | Activity (Rattus norvegicus [6]) | Activity (Rattus norvegicus [7]) | Activity (Rattus norvegicus [8]) | Activity (Rattus norvegicus [9]) | Activity (Rattus norvegicus [10]) | Activity (Rattus norvegicus [11])
3430 nM | 3290 nM | 3180 nM | 3320 nM | O=C(O)[C@@H]1Cc2c([nH]c3ccccc23)CN1 [CYCLOMETHYLTRYPTOPHAN] |  |  |  |  |  |  | 
573 nM | 851 nM | 527 nM | 370 nM | N[C@@H](Cc1ccccc1)C(=O)N1Cc2ccccc2C[C@H]1C(=O)O (H-Phe-[Tic]-OH) | 22.23 mg |  |  |  |  |  | 
572 nM | 720 nM | 422 nM | 194 nM | N[C@@H](Cc1c[nH]c2ccccc12)C(=O)N1Cc2ccccc2C[C@H]1C(=O)O (H-Trp-[Tic]-OH) | 19.47 mg |  |  |  |  |  | 
430 nM | 607 nM | 409 nM | 265 nM | CSCC[C@H](N)C(=O)N1Cc2ccccc2C[C@H]1C(=O)O (H-Met-[Tic]-OH) | 19.56 mg |  |  |  |  |  | 
407 nM | 495 nM | 360 nM | 534 nM | NC(=O)C[C@H](N)C(=O)N1Cc2ccccc2C[C@H]1C(=O)O (H-Asn-[Tic]-OH) | 22.66 mg |  |  |  |  |  | 
382 nM | 590 nM | 507 nM | 373 nM | O=C(O)[C@@H]1Cc2ccccc2CN1C(=O)[C@@H]1CCCN1 (H-Pro-[Tic]-OH) | 21.09 mg |  |  |  |  |  | 
351 nM | 555 nM | 392 nM | 302 nM | NC(=O)CC[C@H](N)C(=O)N1Cc2ccccc2C[C@H]1C(=O)O (H-Gln-[Tic]-OH) | 21.3 mg |  |  |  |  |  | 
344 nM | 829 nM | 472 nM | 323 nM | NCCCC[C@H](N)C(=O)N1Cc2ccccc2C[C@H]1C(=O)O (H-Lys-[Tic]-OH) | 21.31 mg |  |  |  |  |  | 
